{"source": "ChEMBL document CHEMBL1122319", "about": "“Substituted (2-phenoxyphenyl)acetic acids with antiinflammatory activity. 1” (J Med Chem, 1983)", "format_in_all_cases": "functional", "key": {"Rattus norvegicus [1]": {"system": "Rattus norvegicus", "experiment": "Reduction in paw swelling at 100 mg/kg po dose in rat using adjuvant arthritis test; value is +23 indicates exacerbation of paw swelling."}, "Rattus norvegicus [2]": {"system": "Rattus norvegicus", "experiment": "Reduction in paw swelling at 100 mg/kg po dose in rat using adjuvant arthritis test; value is +8 indicates exacerbation of paw swelling."}, "Rattus norvegicus [3]": {"organism": "Rattus norvegicus", "experiment": "Minimum ulcerogenic dose(MUD) of the compound."}, "Rattus norvegicus [4]": {"system": "Rattus norvegicus", "experiment": "Reduction in paw swelling at 100 mg/kg po dose in rat using adjuvant arthritis test."}, "Rattus norvegicus [5]": {"organism": "Rattus norvegicus", "experiment": "(§1) Potency relative to [2-(2,4-Dichloro-phenoxy)-phenyl]-acetic acid in rat adjuvant arthritis test"}, "Rattus norvegicus [6]": {"system": "Rattus norvegicus", "experiment": "Reduction in paw swelling at 100 mg/kg po dose in rat using adjuvant arthritis test; value is +6 indicates exacerbation of paw swelling."}, "Rattus norvegicus [7]": {"system": "Rattus norvegicus", "experiment": "Reduction in paw swelling at 100 mg/kg po dose in rat using adjuvant arthritis test; value is +12 indicates exacerbation of paw swelling."}, "Rattus norvegicus [8]": {"system": "Rattus norvegicus", "experiment": "Reduction in paw swelling at 100 mg/kg po dose in rat using adjuvant arthritis test; value is +9 indicates exacerbation of paw swelling."}, "Rattus norvegicus [9]": {"organism": "Rattus norvegicus", "experiment": "as §1", "how_it_was_run": "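Established (therapeutic) adjuvant arthritis test in rats: the drug was given after arthritis had fully developed. Relative potency against the reference standard was derived from a three-dose-level assay based on paw volume changes.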", "remark": "listed apart in the source"}, "Rattus norvegicus [10]": {"system": "Rattus norvegicus", "experiment": "Reduction in paw swelling at 100 mg/kg po dose in rat using adjuvant arthritis test; value is +1 indicates exacerbation of paw swelling."}, "Rattus norvegicus [11]": {"system": "Rattus norvegicus", "experiment": "Reduction in paw swelling at 100 mg/kg po dose in rat using adjuvant arthritis test; value is +3 indicates exacerbation of paw swelling."}, "Rattus norvegicus [12]": {"system": "Rattus norvegicus", "experiment": "Reduction in paw swelling at 100 mg/kg po dose in rat using adjuvant arthritis test; value is +7 indicates exacerbation of paw swelling."}, "Rattus norvegicus [13]": {"system": "Rattus norvegicus", "experiment": "Reduction in paw swelling at 100 mg/kg po dose in rat using adjuvant arthritis test; value is +4 indicates exacerbation of paw swelling."}, "Rattus norvegicus [14]": {"system": "Rattus norvegicus", "experiment": "Reduction in paw swelling at 100 mg/kg po dose in rat using adjuvant arthritis test; value is +13 indicates exacerbation of paw swelling."}, "Rattus norvegicus [15]": {"system": "Rattus norvegicus", "experiment": "Reduction in paw swelling at 100 mg/kg po dose in rat using adjuvant arthritis test; value is +5 indicates exacerbation of paw swelling."}, "Rattus norvegicus [16]": {"system": "Rattus norvegicus", "experiment": "Reduction in paw swelling at 100 mg/kg po dose in rat using adjuvant arthritis test; value is +20 indicates exacerbation of paw swelling."}, "Rattus norvegicus [17]": {"system": "Rattus norvegicus", "experiment": "Reduction in paw swelling at 100 mg/kg po dose in rat using adjuvant arthritis test; value is +2 indicates exacerbation of paw swelling."}}}
{"smiles": "Cc1ccc(Oc2c(Cl)cccc2CC(=O)O)c(Cl)c1", "values": [{"measurement": "Reduction", "setting": "Rattus norvegicus [1]", "value": 23}]}
{"smiles": "CCCCc1ccc(Oc2ccc(C)cc2Cl)c(CC(=O)O)c1", "values": [{"measurement": "Reduction", "setting": "Rattus norvegicus [2]", "value": 8}]}
{"smiles": "Cc1ccc(Oc2ccc(C(C)(C)C)cc2Cl)c(CC(=O)O)c1", "values": [{"measurement": "MUD", "setting": "Rattus norvegicus [3]", "value": ">500", "unit": "mg/kg"}, {"measurement": "Reduction", "setting": "Rattus norvegicus [4]", "value": 34}, {"measurement": "Relative potency", "setting": "Rattus norvegicus [5]", "value": 1.6}]}
{"smiles": "COc1ccc(Oc2ccc(C)cc2Cl)c(CC(=O)O)c1", "values": [{"measurement": "Reduction", "setting": "Rattus norvegicus [6]", "value": 6}]}
{"smiles": "COc1cc(Oc2ccc(C)cc2Cl)c(CC(=O)O)cc1C", "values": [{"measurement": "Reduction", "setting": "Rattus norvegicus [7]", "value": 12}]}
{"smiles": "Cc1ccc(Oc2cccc(O)c2CC(=O)O)c(Cl)c1", "values": [{"measurement": "Reduction", "setting": "Rattus norvegicus [8]", "value": 9}]}
{"smiles": "O=C(Cc1ccccc1Oc1ccc(Cl)cc1Cl)NO", "values": [{"measurement": "Reduction", "setting": "Rattus norvegicus [4]", "value": 28, "unit": "%"}, {"measurement": "Relative potency", "setting": "Rattus norvegicus [9]", "value": 1}]}
{"smiles": "Cc1ccc(Oc2cc(C)ccc2CC(=O)O)c(Cl)c1", "values": [{"measurement": "Reduction", "setting": "Rattus norvegicus [10]", "value": 1}]}
{"smiles": "Cc1ccc(Oc2cccc(O)c2)c(CC(=O)O)c1", "values": [{"measurement": "Reduction", "setting": "Rattus norvegicus [11]", "value": 3}]}
{"smiles": "Cc1ccc(Oc2cc(Cl)c(C)cc2CC(=O)O)c(Cl)c1", "values": [{"measurement": "Reduction", "setting": "Rattus norvegicus [12]", "value": 7}]}
{"smiles": "Nc1cc(Cl)ccc1Oc1ccccc1CC(=O)O", "values": [{"measurement": "Reduction", "setting": "Rattus norvegicus [13]", "value": 4}]}
{"smiles": "O=C(O)/C=C/c1ccccc1Oc1ccc(Cl)cc1Cl", "values": [{"measurement": "Reduction", "setting": "Rattus norvegicus [2]", "value": 8}]}
{"smiles": "CCc1ccc(Oc2ccc(C)cc2Cl)c(CC(=O)O)c1", "values": [{"measurement": "Reduction", "setting": "Rattus norvegicus [14]", "value": 13}]}
{"smiles": "Nc1ccc(Oc2ccccc2CC(=O)O)c(Cl)c1", "values": [{"measurement": "Reduction", "setting": "Rattus norvegicus [15]", "value": 5}]}
{"smiles": "Cc1ccc(Oc2cc(O)ccc2CC(=O)O)c(Cl)c1", "values": [{"measurement": "Reduction", "setting": "Rattus norvegicus [16]", "value": 20}]}
{"smiles": "Cc1ccc(Oc2ccc(C3CCCCC3)cc2Cl)c(CC(=O)O)c1", "values": [{"measurement": "Reduction", "setting": "Rattus norvegicus [17]", "value": 2}]}
